Laboratory results taken from ChEMBL document CHEMBL1155549, “Sialic acid-mimic peptides as hemagglutinin inhibitors for anti-influenza therapy” (J Med Chem, 2010).
Where a SMILES comes first, the peptide text is derived from it. The star is where a group is joined. Stearoyl = CCCCCCCCCCCCCCCCCC(=O)*

Assays:
[1] = Binding affinity to Influenza A virus (A/Wuhan/359/1995 (H3N2)) hemagglutininin by phage ELISA
Procedure, shortened: (§1)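 Wells coated with target (HA, WGA or anti-GM3 antibody) were blocked with 1% BSA/TBS. Phage in TBS was added for 2 h, washed with TBST and reblocked with 5% BSA/TBS. Detection used anti-fd antibody then peroxidase anti-rabbit IgG, 1 h each, with o-phenylenediamine read as ΔA at 492 nm, in triplicate. Phage concentration came from A260. Kd was from a linear plot of ΔA against phage concentration.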

[2] = Binding affinity to wheat germ agglutinin by phage ELISA; design: species or system Triticum aestivum; procedure, shortened: as §1
[3] = target: Hemagglutinin (Influenza A virus (A/Puerto Rico/8/1934(H1N1)), UniProt P03452); assay: Binding affinity to Influenza A virus (A/Puerto Rico/8/34(H1N1)) hemagglutininin by phage ELISA; procedure, shortened: as §1
Influenza A virus = assay: Antiviral activity against Influenza A virus (A/Puerto Rico/8/34(H1N1)) infected in MDCK cells after 48 hrs by plaque assay; assay type: functional, organism-based; conditions: A/Puerto Rico/8/1934(H1N1)
Procedure, shortened: (§2)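 N-stearoyl peptides were serially diluted in PBS from a 2 mM stock and mixed with 50-200 pfu virus for 30 min at room temperature. The mixture was put on MDCK monolayers for 30 min at 37 °C under 5% CO2, then washed off. After 2 days, plaques were stained with crystal violet and counted. Inhibition was 100(1 - N/N0), n = 3, plotted against concentration.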

H3N2 subtype = assay: Antiviral activity against Influenza A virus (A/Aichi/2/1968(H3N2)) infected in MDCK cells after 48 hrs by plaque assay; assay type: functional, organism-based; procedure, shortened: as §2

Sequence of Hemagglutinin (Influenza A virus (A/Puerto Rico/8/1934(H1N1)), UniProt P03452) (P03452 18-342 limits assumed): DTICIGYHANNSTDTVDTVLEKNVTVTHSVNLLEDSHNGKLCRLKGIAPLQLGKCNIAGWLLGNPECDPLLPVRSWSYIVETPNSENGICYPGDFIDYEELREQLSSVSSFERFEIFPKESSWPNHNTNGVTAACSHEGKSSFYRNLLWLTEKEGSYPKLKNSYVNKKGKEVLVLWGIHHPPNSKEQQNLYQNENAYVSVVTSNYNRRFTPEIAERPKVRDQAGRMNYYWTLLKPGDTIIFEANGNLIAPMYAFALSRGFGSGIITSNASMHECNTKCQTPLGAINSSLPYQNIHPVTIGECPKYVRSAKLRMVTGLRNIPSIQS
Sequence of Hemagglutinin (Influenza A virus (A/Puerto Rico/8/1934(H1N1)), UniProt P03452) (P03452 344-565 limits assumed): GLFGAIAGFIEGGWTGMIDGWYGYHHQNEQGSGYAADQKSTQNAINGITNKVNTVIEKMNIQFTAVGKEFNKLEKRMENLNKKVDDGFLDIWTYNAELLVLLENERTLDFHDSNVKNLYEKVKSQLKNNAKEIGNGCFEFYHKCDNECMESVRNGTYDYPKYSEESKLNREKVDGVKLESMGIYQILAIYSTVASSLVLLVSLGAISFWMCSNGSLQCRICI

Compound | Kd [1] | Kd [2] | Kd [3] | IC50 (Influenza A virus) | IC50 (H3N2 subtype)
CSCC[C@H](NC(=O)[C@@H](NC(=O)[C@@H]1CCCN1C(=O)[C@H](CO)NC(=O)[C@H](CC(C)C)NC(=O)[C@H](CCCN=C(N)N)NC(=O)[C@H](C)N)[C@@H](C)O)C(=O)N[C@H](C(=O)N[C@@H](Cc1cnc[nH]1)C(=O)N1CCC[C@H]1C(=O)N[C@@H](CC(N)=O)C(=O)NCC(=O)N[C@@H](C)C(=O)N[C@@H](CCC(N)=O)C(=O)N1CCC[C@H]1C(=O)O)C(C)C | 0.0086 µM | 0.016 µM | 0.0078 µM | – | –
CCCCCCCCCCCCCCCCCC(=O)N[C@@H](C)C(=O)N[C@@H](CCCNC(=N)N)C(=O)N[C@@H](CC(C)C)C(=O)N1CCC[C@H]1C(=O)N[C@@H](CCCNC(=N)N)C(N)=O (Stearoyl-ARLPR-NH2) | – | – | – | 1.6 µM | 1.9 µM
CCCCCCCCCCCCCCCCCC(=O)N[C@@H](C)C(=O)N[C@@H](CCCNC(=N)N)C(=O)N[C@@H](CC(C)C)C(=O)N1CCC[C@H]1C(=O)N[C@@H](CCCNC(=N)N)C(=O)N[C@@H](CC(N)=O)C(=O)N[C@@H](CCSC)C(=O)N[C@H](C(=O)N[C@@H](Cc1cnc[nH]1)C(=O)N[C@@H](Cc1cnc[nH]1)C(=O)N[C@@H](CCCCN)C(=O)N[C@H](C(=O)N[C@@H](C)C(=O)N[C@@H](CCC(N)=O)C(=O)N1CCC[C@H]1C(N)=O)[C@@H](C)O)C(C)C (Stearoyl-ARLPRNMVHHKTAQP-NH2) | – | – | – | 15 µM | 6.2 µM
CCCCCCCCCCCCCCCCCC(=O)N[C@@H](C)C(=O)N[C@@H](CCCNC(=N)N)C(=O)N[C@@H](CC(C)C)C(=O)N1CCC[C@H]1C(=O)N[C@@H](CCCNC(=N)N)C(=O)N[C@@H](CO)C(=O)N[C@@H](CCSC)C(=O)N[C@H](C(=O)N[C@@H](Cc1cnc[nH]1)C(=O)N[C@@H](Cc1cnc[nH]1)C(=O)N[C@@H](CCCCN)C(=O)N1CCC[C@H]1C(=O)N[C@@H](C)C(=O)N[C@@H](CCC(N)=O)C(=O)N1CCC[C@H]1C(N)=O)C(C)C (Stearoyl-ARLPRSMVHHKPAQP-NH2) | – | – | – | 22 µM | 8.9 µM
CCCCCCCCCCCCCCCCCC(=O)N[C@@H](C)C(=O)N[C@@H](CCCNC(=N)N)C(=O)N[C@@H](CC(C)C)C(=O)N1CCC[C@H]1C(=O)N[C@@H](CCCNC(=N)N)C(=O)N[C@H](C(=O)N[C@@H](CC(C)C)C(=O)N[C@H](C(=O)N[C@@H](Cc1cnc[nH]1)C(=O)N1CCC[C@H]1C(=O)N[C@@H](CCCCN)C(=O)N[C@@H](Cc1cnc[nH]1)C(=O)N[C@@H](C)C(=O)N[C@@H](CCC(N)=O)C(=O)N[C@@H](C)C(N)=O)C(C)C)[C@@H](C)O (Stearoyl-ARLPRTLVHPKHAQA-NH2) | – | – | – | 13.5 µM | 7.6 µM
CCCCCCCCCCCCCCCCCC(=O)N[C@@H](C)C(=O)N[C@@H](CCCNC(=N)N)C(=O)N[C@@H](CC(C)C)C(=O)N1CCC[C@H]1C(=O)N[C@@H](CCCNC(=N)N)C(=O)N[C@H](C(=O)N[C@@H](CCSC)C(=O)N[C@H](C(N)=O)C(C)C)[C@@H](C)O (Stearoyl-ARLPRTMV-NH2) | – | – | – | 4.2 µM | 3 µM
CCCCCCCCCCCCCCCCCC(=O)N[C@@H](C)C(=O)N[C@@H](CCCNC(=N)N)C(=O)N[C@@H](CC(C)C)C(=O)N1CCC[C@H]1C(=O)N[C@@H](CCCNC(=N)N)C(=O)N[C@H](C(=O)N[C@@H](CCSC)C(=O)N[C@H](C(=O)N[C@@H](Cc1cnc[nH]1)C(=O)N1CCC[C@H]1C(=O)N[C@@H](CCCCN)C(=O)N1CCC[C@H]1C(=O)N[C@@H](C)C(=O)N[C@@H](CCC(N)=O)C(=O)N1CCC[C@H]1C(N)=O)C(C)C)[C@@H](C)O (Stearoyl-ARLPRTMVHPKPAQP-NH2) | – | – | – | 15 µM | 11 µM
CCCCCCCCCCCCCCCCCC(=O)N[C@@H](C)C(=O)N[C@@H](CCCNC(=N)N)C(=O)N[C@@H](CC(C)C)C(=O)N1CCC[C@H]1C(=O)N[C@@H](CCCNC(=N)N)C(=O)N[C@H](C(=O)N[C@@H](CCSC)C(=O)N[C@H](C(=O)N[C@@H](Cc1cnc[nH]1)C(=O)N1CCC[C@H]1C(=O)N[C@@H](CCCCN)C(=O)N[C@H](C(=O)N[C@@H](C)C(=O)N[C@@H](Cc1cnc[nH]1)C(=O)N[C@@H](CCC(N)=O)C(N)=O)[C@@H](C)O)C(C)C)[C@@H](C)O (Stearoyl-ARLPRTMVHPKTAHQ-NH2) | – | – | – | 13 µM | 8 µM
CCCCCCCCCCCCCCCCCC(=O)N[C@@H](C)C(=O)N[C@@H](CCCNC(=N)N)C(=O)N[C@@H](CC(C)C)C(=O)N1CCC[C@H]1C(=O)N[C@@H](CCCNC(=N)N)C(=O)N[C@H](C(=O)N[C@@H](CCSC)C(=O)N[C@H](C(=O)N[C@@H](Cc1cnc[nH]1)C(=O)N[C@@H](CO)C(=O)N[C@@H](CCCCN)C(=O)N1CCC[C@H]1C(=O)N[C@@H](C)C(=O)N[C@@H](CCC(N)=O)C(=O)N1CCC[C@H]1C(=O)O)C(C)C)[C@@H](C)O (Stearoyl-ARLPRTMVHSKPAQP-OH) | – | – | – | 41 µM | 6.8 µM
CCCCCCCCCCCCCCCCCC(=O)N[C@@H](C)C(=O)N[C@@H](CCCNC(=N)N)C(=O)N[C@@H](CC(C)C)C(=O)N[C@@H](CO)C(=O)N1CCC[C@H]1C(=O)N[C@H](C(=O)N[C@@H](CCSC)C(=O)N[C@H](C(=O)N[C@@H](Cc1cnc[nH]1)C(=O)N1CCC[C@H]1C(=O)N[C@@H](CC(N)=O)C(=O)NCC(=O)N[C@@H](C)C(=O)N[C@@H](CCC(N)=O)C(=O)N1CCC[C@H]1C(N)=O)C(C)C)[C@@H](C)O (Stearoyl-ARLSPTMVHPNGAQP-NH2) | – | – | – | > 1000 µM | –
CCCCCCCCCCCCCCCCCC(=O)N[C@@H](CCCNC(=N)N)C(=O)N[C@H](C(=O)N[C@@H](CCSC)C(=O)N[C@H](C(=O)N[C@@H](Cc1cnc[nH]1)C(=O)N1CCC[C@H]1C(=O)N[C@@H](CCCCN)C(N)=O)C(C)C)[C@@H](C)O (Stearoyl-RTMVHPK-NH2) | – | – | – | > 100 µM | 11 µM
CCCCCCCCCCCCCCCCCC(=O)N[C@H](C(=O)N[C@@H](CCCNC(=N)N)C(=O)N[C@@H](CC(C)C)C(=O)N1CCC[C@H]1C(=O)N[C@@H](CCCNC(=N)N)C(=O)N[C@H](C(=O)N[C@@H](CCSC)C(=O)N[C@@H](CC(C)C)C(=O)N[C@@H](Cc1cnc[nH]1)C(=O)N[C@@H](Cc1cnc[nH]1)C(=O)N[C@@H](CCCCN)C(=O)N1CCC[C@H]1C(=O)N[C@@H](C)C(=O)N[C@@H](CCC(N)=O)C(=O)N[C@@H](C)C(N)=O)[C@@H](C)O)[C@@H](C)O (Stearoyl-TRLPRTMLHHKPAQA-NH2) | – | – | – | 5.1 µM | 10 µM
CCCCCCCCCCCCCCCCCC(=O)N[C@H](C(=O)N[C@@H](Cc1cnc[nH]1)C(=O)N1CCC[C@H]1C(=O)N[C@@H](CCCCN)C(=O)N1CCC[C@H]1C(=O)N[C@@H](C)C(=O)N[C@@H](CCC(N)=O)C(=O)N1CCC[C@H]1C(N)=O)C(C)C (Stearoyl-VHPKPAQP-NH2) | – | – | – | 10 µM | 59 µM
CCCCCCCCCCCCCCCCCC(=O)N[C@H](C(=O)N[C@@H](CCSC)C(=O)N[C@H](C(=O)N[C@@H](CCCNC(=N)N)C(=O)N1CCC[C@H]1C(=O)N[C@@H](CC(C)C)C(=O)N[C@@H](CCCNC(=N)N)C(=O)N[C@@H](C)C(N)=O)[C@@H](C)O)C(C)C (Stearoyl-VMTRPLRA-NH2) | – | – | – | > 100 µM | > 100 µM
H-EPYGFIAFSRAAHSP-OH | 0.02 µM | 0.03 µM | 0.03 µM | – | –
H-GRPPDSVFRSRGWLS-OH | 0.0089 µM | 0.02 µM | 0.011 µM | – | –
H-GRVPVFGLSPLFKVE-OH | 0.016 µM | 0.019 µM | 0.0078 µM | – | –
H-IDIAFSSLALADISR-OH [IDIAFSSLALADISR] [listing 1 of 2 here] | – | – | 0.019 µM | – | –
H-IDIAFSSLALADISR-OH [IDIAFSSLALADISR] [listing 2 of 2 here] | 0.013 µM | 0.03 µM | – | – | –
